Data published in ChEMBL document CHEMBL4229565 (J Med Chem, 2018).
Calls of active or inactive are those of the source. No cut-off for these calls is given here.

What was measured:
[1] = Inhibition of Trypanosoma brucei NMT using [3H]-myristoyl-coA/biotinylated CAP5.5 as substrate after 50 mins by scintillation proximity assay
Outline: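 TbNMT scintillation proximity assay at 22–23 °C, with test compound dilutions added in DMSO. Reaction: 30 mM Tris pH 7.4, 0.5 mM EDTA, 0.5 mM EGTA, 1.25 mM DTT, 0.1% Triton X-100, 0.125 μM [3H]myristoyl-coA, 0.5 μM biotinylated CAP5.5 peptide, 5 nM enzyme. Enzyme added first, then substrate mix to start; stopped after 50 min with phosphoric acid pH 4.0/MgCl2/SPA beads; scintillation counting.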

[2] = tested on: Trypanosoma brucei brucei; experiment: Antitrypanosomal activity against bloodstream form of Trypanosoma brucei brucei s427 after 69 hrs by resazurin-based […] analysis; format: functional, organism-based; details: s427, 69 h
Outline: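 Bloodstream T. b. brucei s427 was grown in modified HMI9 (56 μM 1-thioglycerol in place of 2-mercaptoethanol) and counted by hemocytometer. Cells (10^4/ml) were added to compound in DMSO and incubated 69 h at 37 °C, 5% CO2. Resazurin (50 μM final) was then added for 4 h more. Fluorescence read at ex 528/em 590 nm.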

[3] = Intrinsic clearance in CD1 mouse liver microsomes at 1 uM measured up to 30 mins by UPLC-MS/MS method; format: ADME, microsome; details: 0.5 h
[4] = Fraction unbound in CD1 mouse plasma at 10 ug/ml after 5 hrs by UPLC-MS/MS analysis
[5] = Cmax in NMRI mouse at 50 mg/kg, po administered via gavage by UPLC/MS/MS analysis; format: ADME, organism-based; set-up: dose 50 mg/kg, route oral; details: in vivo
[6] = Tmax in NMRI mouse at 50 mg/kg, po administered via gavage by UPLC/MS/MS analysis; format: ADME, organism-based; details: in vivo
[7] = Toxicity in NMRI mouse administered orally for twice per day for 3 days; format: organism-based; details: in vivo, po
[8] = AUC (0 to 8 hrs) in NMRI mouse at 50 mg/kg, po administered via gavage by UPLC/MS/MS analysis; format: ADME, organism-based; set-up: dose 50 mg/kg, time < 8 hr, route oral; details: in vivo
[9] = tested on: Trypanosoma brucei brucei; experiment: Antitrypanosomal activity against Trypanosoma brucei brucei s427 trypomastigotes infected in NMRI mouse at 10 mg/kg, po administered twice daily for 4 days starting from day 3 post infection; format: functional, organism-based
Outline: (§1)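 Stage 1 HAT model: female NMRI mice infected with T. brucei s427. Compound given orally twice a day for 4 days, starting day 3 postinfection. Outcome scored as cure versus relapse.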

[10] = tested on: Trypanosoma brucei brucei; experiment: Antitrypanosomal activity against Trypanosoma brucei brucei s427 trypomastigotes infected in NMRI mouse at 0.3 to 3 mg/kg, po administered twice daily for 4 days starting from day 3 post infection; format: functional, organism-based; outline: as §1
[11] = target: Voltage-gated inwardly rectifying potassium channel KCNH2 (Homo sapiens, UniProt Q12809); experiment: Inhibition of human ERG by patch clamp assay
[12] = tested on: Trypanosoma brucei brucei; experiment: Antitrypanosomal activity against Trypanosoma brucei brucei GVR35 trypomastigotes infected in NMRI mouse assessed as reduction in parasitaemia level at 50 to 200 mg/kg, po administered twice daily for 5 days starting from day 21 post infection; format: functional, organism-based
[13] = tested on: Trypanosoma brucei brucei; experiment: Antitrypanosomal activity against Trypanosoma brucei brucei GVR35 trypomastigotes infected in CF1 mdr1a deficient mouse assessed as reduction in parasitaemia level at 50 mg/kg, po administered twice daily for 5 days starting from day 21 post infection; format: functional, organism-based
Outline: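 Stage 2 HAT model using CF-1 mdr1a-deficient mice infected with T. b. brucei GVR35. Compound given orally twice daily for 5 days from day 21 postinfection. Comparator arms: Berenil or melarsoprol given intraperitoneally once daily.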

[14] = Ratio of drug level in NMRI mouse brain to plasma at 0.5 mg/kg, iv after 5 to 30 mins by UPLC/MS/MS analysis; details: brain and plasma
[15] = Half life in CD1 mouse plasma at 50 uM by UPLC-MS/MS analysis; format: ADME, cell-free
[16] = Drug metabolism in CD1 mouse plasma assessed as 4-(azepan-1-yl)-3-(4-methoxyphenylsulfonamido)benzoic acid formation at 50 uM incubated for 30 to 180 mins by UPLC-MS/MS analysis; format: ADME, cell-free

Chain of Voltage-gated inwardly rectifying potassium channel KCNH2 (Q12809 whole entry): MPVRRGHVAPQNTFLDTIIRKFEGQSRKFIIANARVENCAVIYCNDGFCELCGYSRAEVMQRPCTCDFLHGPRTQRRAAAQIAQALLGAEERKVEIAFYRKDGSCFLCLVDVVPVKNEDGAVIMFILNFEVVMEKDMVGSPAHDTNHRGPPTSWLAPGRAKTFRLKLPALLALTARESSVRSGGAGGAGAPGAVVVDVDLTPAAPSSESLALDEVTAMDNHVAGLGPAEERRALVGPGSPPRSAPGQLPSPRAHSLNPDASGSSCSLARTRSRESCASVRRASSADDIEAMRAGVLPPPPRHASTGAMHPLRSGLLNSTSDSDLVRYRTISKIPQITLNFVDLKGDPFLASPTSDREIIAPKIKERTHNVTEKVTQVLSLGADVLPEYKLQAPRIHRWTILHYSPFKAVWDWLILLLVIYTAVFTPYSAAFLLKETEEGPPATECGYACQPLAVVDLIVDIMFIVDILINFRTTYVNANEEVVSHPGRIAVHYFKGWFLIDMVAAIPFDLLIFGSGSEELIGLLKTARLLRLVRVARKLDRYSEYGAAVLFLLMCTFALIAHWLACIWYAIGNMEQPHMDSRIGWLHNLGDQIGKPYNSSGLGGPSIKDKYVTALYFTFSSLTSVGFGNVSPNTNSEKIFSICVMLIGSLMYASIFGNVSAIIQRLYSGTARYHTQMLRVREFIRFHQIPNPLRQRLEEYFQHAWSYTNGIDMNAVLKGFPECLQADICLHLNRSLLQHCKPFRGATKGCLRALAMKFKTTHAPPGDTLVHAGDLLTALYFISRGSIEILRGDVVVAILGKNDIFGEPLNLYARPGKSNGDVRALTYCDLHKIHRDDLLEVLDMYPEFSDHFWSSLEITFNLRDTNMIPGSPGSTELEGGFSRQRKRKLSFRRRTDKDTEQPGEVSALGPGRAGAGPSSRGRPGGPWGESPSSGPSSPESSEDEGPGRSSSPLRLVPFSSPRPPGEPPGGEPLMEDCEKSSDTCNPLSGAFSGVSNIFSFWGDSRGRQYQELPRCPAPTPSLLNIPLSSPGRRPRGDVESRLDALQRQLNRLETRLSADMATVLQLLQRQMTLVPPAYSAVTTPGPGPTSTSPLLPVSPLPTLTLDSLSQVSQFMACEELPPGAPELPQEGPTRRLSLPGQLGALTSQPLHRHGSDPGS

Structure (SMILES) | EC50 [2] [nM] | CLH [3] [mL/min/g] | fraction unbound at 5 h, 10 ug/ml [4] | IC50 [1] [nM] | IC50 [11] [µM] | further results
CC(C)Cc1ccc2nn(C)cc2c1NS(=O)(=O)c1ccc(CCCCC2CCN(C)CC2)cc1 | 5 | 2.9 | 0.062 | < 5 | 3.7 | Cmax [5]: 11000 ng/mL; Tmax [6]: 1 h; MTD at 72 h [7]: > 300 mg/kg; AUC(0-t) at 8 h [8]: 48300 ng·h/mL; Activity [9]: Active; Activity [10]: inactive; Activity [12]: inactive; Activity [13]: Active
CC(C)Cc1ccc2ncccc2c1NS(=O)(=O)c1ccc(CCCN2CCN3CCC[C@@H]3C2)cc1 | 40 | 6.2 | 0.17 | < 5 | 1.3 | 
CC(C)Cc1ccc2ncccc2c1NS(=O)(=O)c1ccc(CCCO[C@@H]2C[C@H]3CC[C@@H](C2)N3C)cc1 | 91 | 1.5 | 0.18 | 7 | 1.6 | 
CC(C)Cc1ccc2nn(C)cc2c1NS(=O)(=O)c1ccc(CCCOC[C@H]2COCCN2C)cc1 | 220 | 20 |  | 7 | 3.1 | 
CC(C)Cc1ccc2nn(C)cc2c1N(C(F)F)S(=O)(=O)c1ccc(CCCCC2CCN(C)CC2)cc1 |  | 2.3 |  |  |  | Kp [14]: 1.9

Second part, led by results:

EC50 [2] [nM] | CLH [3] [mL/min/g] | fraction unbound at 5 h, 10 ug/ml [4] | Structure (SMILES) | IC50 [1] [nM] | IC50 [11] [µM] | further results
59 | 1.8 | 0.093 | CC(C)Cc1ccc2ncccc2c1NS(=O)(=O)c1ccc(CCCCN2CCCN(C)CC2)cc1 | 6 |  | 
20 |  |  | COC(=O)c1ccc(N2CCCCCC2)c(NS(=O)(=O)c2ccc(CCCCC3CCN(C)CC3)cc2)c1 | 6 |  | half-life at 50 µM [15]: < 15 min; Drug metabolism [16]: Metabolite_Detected
39 | 1.4 |  | CC(C)Cc1ccc2nn(C)cc2c1NS(=O)(=O)c1ccc(CCCO[C@@H]2C[C@H]3CC[C@@H](C2)N3C)cc1 | 5 | 3.3 | 
